Measurements from ChEMBL document CHEMBL4130635, “2,4-Diaminoquinazolines as Dual Toll-like Receptor (TLR) 7/8 Modulators for the Treatment of Hepatitis B Virus” (J Med Chem, 2018).
Active and inactive are the calls of the source. The rule behind the calls is not given here.

Key:
[1] = Cytotoxicity against HEK293 cells assessed as reduction in cell viability after 6 hrs by ATP lite assay; format: cell-based; details: human
[2] = Protein binding in human plasma fraction at 5 uM after 4.5 hrs LC-MS/MS-based rapid equilibrium dialysis method; format: ADME, cell-free; details: read-out: PPB (converted)
[3] = Cmax in Sprague-Dawley rat liver at 10 mg/kg, po; format: ADME, organism-based; set-up: dose 10 mg/kg, route oral
Method in brief: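 Male Sprague-Dawley rats given 10 mg/kg po as a solution. Compound measured in portal vein, systemic plasma and liver. Cmax taken from concentration–time profiles.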

[4] = Cmax in C57BL/6J mouse liver at 1 mg/kg, po by LC-MS analysis; format: ADME, organism-based; set-up: dose 1 mg/kg, route oral
Method in brief: (§1)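 Healthy C57BL/6 mice, groups of 15, given a single oral dose (0.3, 1, 3, 10 or 30 mg/kg) in 20% HP-β-CD. Blood drawn at 0.5 h. Three mice per group sacrificed at 0.5, 1, 2, 4 or 7 h, and compound in plasma and liver measured by LC−MS. Values rounded to whole numbers.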

[5] = Cmax in C57BL/6J mouse liver at 0.3 mg/kg, po by LC-MS analysis; format: ADME, organism-based; set-up: dose 0.3 mg/kg, route oral; method in brief: as §1
Liver [6] = experiment: Upregulation of IP-10 mRNA expression levels in C57BL/6J mouse liver at 3 mg/kg, po by RT-qPCR analysis (reference value: 1); format: functional
Liver [7] = experiment: Effect on cytokine profile in C57BL/6J mouse liver assessed as IL-12p70 levels at 0.3 mg/kg, po by multiplex assay (reference value: 5 pg/g); format: functional, organism-based
Method in brief: (§2)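 Single oral gavage in 20% HP-β-CD to healthy C57BL/6 mice, groups of 15 at 0.3, 1, 3, 10 or 30 mg/kg. Three mice per group sacrificed at 0.5, 1, 2, 4 or 7 h. Plasma and liver cytokines by multiplex, maximum level reported, rounded to nearest multiple of 5.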

Liver [8] = experiment: Effect on cytokine profile in C57BL/6J mouse liver assessed as IFNgamma levels at 0.3 mg/kg, po by multiplex assay; format: functional, organism-based; method in brief: as §2
Plasma [9] = experiment: Proinflammatory activity in C57BL/6J mouse plasma assessed as IL-1beta levels at 3 mg/kg, po by multiplex assay (reference value: 60 pg/ml); format: functional
Liver [10] = experiment: Proinflammatory activity in C57BL/6J mouse liver assessed as IL-1beta levels at 3 mg/kg, po by multiplex assay; format: functional
Plasma [11] = experiment: Proinflammatory activity in C57BL/6J mouse plasma assessed as CXCL-1 levels at 1 mg/kg, po by multiplex assay (reference value: 230 pg/ml); format: functional
Plasma [12] = experiment: Proinflammatory activity in C57BL/6J mouse plasma assessed as CXCL-1 levels at 10 mg/kg, po by multiplex assay (reference value: 230 pg/ml); format: functional
Plasma [13] = experiment: Proinflammatory activity in C57BL/6J mouse plasma assessed as TNFalpha levels at 0.3 mg/kg, po by multiplex assay (reference value: 70 pg/ml); format: functional, organism-based
Plasma [14] = experiment: Anti-inflammatory activity in C57BL/6J mouse plasma assessed as IL-10 levels at 3 mg/kg, po by multiplex assay (reference value: 120 pg/ml); format: functional; method in brief: as §2
Liver [15] = experiment: Anti-inflammatory activity in C57BL/6J mouse liver assessed as IL-10 levels at 1 mg/kg, po by multiplex assay (reference value: 2 pg/g); format: functional
Method in brief: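 Mice (C57BL/6) got a single oral dose of 0.3–30 mg/kg in 20% HP-β-CD, in groups of 15. Three per group were sacrificed at 0.5, 1, 2, 4 or 7 h, and liver cytokines were measured by multiplex. Values were rounded to the nearest multiple of 5.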

[16] = Cmax in cynomolgus monkey plasma at 1 mg/kg, po by LC-MS analysis; format: ADME, organism-based, Macaca fascicularis; set-up: dose 1 mg/kg, route oral
Method in brief: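 Healthy cynomolgus monkeys received oral doses of 1, 3, 9 and 30 mg/kg, with a 2-week wash-out between doses. Systemic compound concentrations by LC−MS at 0.25, 0.5, 1, 2, 4, 8 and 24 h postdose.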

[17] = AUC (0 to last) in cynomolgus monkey plasma at 1 mg/kg, po by LC-MS analysis; format: ADME, organism-based, Macaca fascicularis; set-up: dose 1 mg/kg, time 0 - last, route oral
Method in brief: (§3)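 Healthy cynomolgus monkeys received single oral doses of 1, 3, 9 and 30 mg/kg, with a 2-week wash-out between doses. Systemic compound concentrations were measured by LC–MS at 0.25, 0.5, 1, 2, 4, 8 and 24 h postdose.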

[18] = AUC (0 to last) in cynomolgus monkey plasma at 3 mg/kg, po by LC-MS analysis; format: ADME, organism-based, Macaca fascicularis; set-up: dose 3 mg/kg, time 0 - last, route oral; method in brief: as §3
Cynomolgus monkey [19] = experiment: Plasma concentration in cynomolgus monkey at 3 mg/kg, po by LC-MS analysis; format: ADME, organism-based, Macaca fascicularis; details: in vivo
Cynomolgus monkey [20] = experiment: Effect on cytokine profile in cynomolgus monkey plasma assessed as IP10 levels at 9 mg/kg, po after 24 hrs by Luminex assay (reference value: 18.5 pg/ml); format: functional, Macaca fascicularis
Method in brief: (§4)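 Healthy cynomolgus monkeys given single oral doses of 1, 3, 9 and 30 mg/kg, with a 2-week wash-out planned between doses. Systemic cytokine levels in plasma were sampled at 0.5, 1, 2, 4, 9 and 24 h postdose.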

Cynomolgus monkey [21] = experiment: Effect on cytokine profile in cynomolgus monkey plasma assessed as IP10 levels at 30 mg/kg, po after 24 hrs by Luminex assay (reference value: 18.5 pg/ml); format: functional, Macaca fascicularis; method in brief: as §4
Cynomolgus monkey [22] = experiment: Effect on cytokine profile in cynomolgus monkey plasma assessed as IL-12P70 levels at 3 mg/kg, po after 24 hrs by Luminex assay (reference value: 2.17 pg/ml); format: functional, organism-based; details: Macaca fascicularis; method in brief: as §4
Cynomolgus monkey [23] = experiment: Effect on cytokine profile in cynomolgus monkey plasma assessed as IL-15 levels at 30 mg/kg, po after 24 hrs by Luminex assay (reference value: 20 pg/ml); format: functional, Macaca fascicularis; method in brief: as §4
Cynomolgus monkey [24] = experiment: Proinflammatory activity in cynomolgus monkey plasma assessed as IL-6 levels at 9 mg/kg, po after 24 hrs by Luminex assay (reference value: 80 pg/ml); format: functional, Macaca fascicularis
Cynomolgus monkey [25] = experiment: Activation of monocytes in cynomolgus monkey plasma assessed as upregulation of IL1Ra levels at 9 mg/kg, po after 24 hrs by Luminex assay (reference value: 320 pg/ml); format: functional, Macaca fascicularis
Cynomolgus monkey [26] = experiment: Anti-inflammatory activity in cynomolgus monkey plasma assessed as IL-10 levels at 3 mg/kg, po after 24 hrs by Luminex assay (reference value: 195 pg/ml); format: functional, Macaca fascicularis
Cynomolgus monkey [27] = experiment: Anti-inflammatory activity in cynomolgus monkey plasma assessed as IL-10 levels at 30 mg/kg, po after 24 hrs by Luminex assay (reference value: 195 pg/ml); format: functional, Macaca fascicularis
Cynomolgus monkey [28] = experiment: Upregulation of Tlr7 expression in cynomolgus monkey plasma at 3 mg/kg, po after 24 hrs by Fluidigm RT-qPCR analysis (reference value: 1.8); format: functional, Macaca fascicularis
Mus musculus = experiment: Toxicity in C57BL/6J mouse at 30 mg/kg, po after 1 to 2 hrs […]; format: organism-based; details: in vivo
[29] = biological target: TLR7 and TLR8 (Homo sapiens) (UniProt Q9NYK1+Q9NR97); experiment: Agonist activity at TLR7/8 in human PBMCs co-cultured with primary human hepatocytes infected with HBV genotype C for 12 days assessed as increase in MIP-1alpha levels up to 5 uM measured after 42 days
Chain of TLR7 and TLR8 (Homo sapiens) (Q9NR97 whole entry, looked up): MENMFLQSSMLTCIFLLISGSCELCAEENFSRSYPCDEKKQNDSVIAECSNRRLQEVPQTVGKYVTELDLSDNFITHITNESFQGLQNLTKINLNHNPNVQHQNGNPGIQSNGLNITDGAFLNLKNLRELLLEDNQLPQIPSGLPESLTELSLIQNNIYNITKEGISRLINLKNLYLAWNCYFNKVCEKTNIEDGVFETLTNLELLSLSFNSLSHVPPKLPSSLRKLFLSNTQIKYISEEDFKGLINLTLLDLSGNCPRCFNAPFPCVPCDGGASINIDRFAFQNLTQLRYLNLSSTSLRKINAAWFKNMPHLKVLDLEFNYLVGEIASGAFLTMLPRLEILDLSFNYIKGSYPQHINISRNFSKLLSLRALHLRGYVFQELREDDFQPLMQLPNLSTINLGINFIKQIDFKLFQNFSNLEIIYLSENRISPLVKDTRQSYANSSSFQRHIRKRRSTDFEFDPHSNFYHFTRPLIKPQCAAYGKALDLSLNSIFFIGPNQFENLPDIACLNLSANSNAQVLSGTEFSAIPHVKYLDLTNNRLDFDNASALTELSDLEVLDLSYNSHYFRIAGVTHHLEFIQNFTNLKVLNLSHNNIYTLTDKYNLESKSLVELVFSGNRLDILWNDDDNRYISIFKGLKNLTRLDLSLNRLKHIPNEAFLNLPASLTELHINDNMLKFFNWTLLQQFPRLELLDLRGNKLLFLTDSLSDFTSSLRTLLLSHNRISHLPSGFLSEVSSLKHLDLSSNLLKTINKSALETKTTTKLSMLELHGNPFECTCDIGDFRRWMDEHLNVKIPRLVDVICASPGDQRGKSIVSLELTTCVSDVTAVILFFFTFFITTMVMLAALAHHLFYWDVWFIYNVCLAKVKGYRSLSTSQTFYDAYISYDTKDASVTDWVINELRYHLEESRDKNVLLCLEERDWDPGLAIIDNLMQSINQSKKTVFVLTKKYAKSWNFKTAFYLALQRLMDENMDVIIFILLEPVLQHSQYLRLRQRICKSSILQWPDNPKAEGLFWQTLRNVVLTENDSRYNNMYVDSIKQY
Chain of TLR7 and TLR8 (Homo sapiens) (Q9NYK1 whole entry, looked up): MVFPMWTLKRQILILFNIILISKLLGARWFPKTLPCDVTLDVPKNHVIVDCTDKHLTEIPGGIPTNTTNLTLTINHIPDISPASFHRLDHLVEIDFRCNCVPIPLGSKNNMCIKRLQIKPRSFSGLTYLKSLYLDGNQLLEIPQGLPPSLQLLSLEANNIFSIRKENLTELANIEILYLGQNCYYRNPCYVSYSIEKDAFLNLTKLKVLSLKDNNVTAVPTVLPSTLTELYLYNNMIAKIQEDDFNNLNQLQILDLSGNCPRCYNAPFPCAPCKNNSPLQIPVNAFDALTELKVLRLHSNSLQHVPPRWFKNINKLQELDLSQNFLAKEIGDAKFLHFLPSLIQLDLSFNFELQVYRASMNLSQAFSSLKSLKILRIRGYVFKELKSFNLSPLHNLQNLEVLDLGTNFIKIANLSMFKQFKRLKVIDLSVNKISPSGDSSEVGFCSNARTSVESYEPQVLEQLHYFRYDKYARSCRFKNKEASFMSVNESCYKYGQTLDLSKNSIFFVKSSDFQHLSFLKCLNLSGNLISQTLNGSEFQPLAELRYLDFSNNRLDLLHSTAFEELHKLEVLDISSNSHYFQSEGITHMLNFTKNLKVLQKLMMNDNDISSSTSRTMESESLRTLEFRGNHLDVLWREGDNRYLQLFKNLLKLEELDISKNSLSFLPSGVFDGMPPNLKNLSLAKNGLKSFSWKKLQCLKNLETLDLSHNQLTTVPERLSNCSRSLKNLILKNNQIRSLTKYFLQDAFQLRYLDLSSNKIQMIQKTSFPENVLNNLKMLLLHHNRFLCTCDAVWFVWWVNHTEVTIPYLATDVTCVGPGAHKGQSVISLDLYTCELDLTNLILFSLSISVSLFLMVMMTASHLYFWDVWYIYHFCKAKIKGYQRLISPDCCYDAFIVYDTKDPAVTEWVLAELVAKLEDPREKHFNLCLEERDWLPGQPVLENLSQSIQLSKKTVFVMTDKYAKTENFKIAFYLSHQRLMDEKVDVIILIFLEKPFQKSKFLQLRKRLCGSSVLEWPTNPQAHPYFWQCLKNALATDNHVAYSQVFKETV

[30] = Ratio of drug level in Sprague-Dawley rat liver to plasma at 10 mg/kg, po

Work on `CCC[C@@H](CCO)Nc1nc(N)nc2c(F)cccc12` yielded a CC50 at 6 h [1] of over 24 µM, a fraction unbound at 4.5 h, 5 µM [2] of 0.34 and a Cmax [3] of 285 ng/g. The Cmax [4] was 188 ng/g, the Cmax [5] was 32 ng/g and the “fold change (FC)” value (Liver [6]) was 845. The Activity (Liver [7]) was “Below limit of detection”, the Activity (Liver [8]) was “Below limit of detection” and the Activity (Plasma [9]) was 40 pg/mL. For the same compound, the Activity (Liver [10]) was 22925 pg/g, the Activity (Plasma [11]) was 2155 pg/mL and the Activity (Plasma [12]) was over 10000 pg/mL. For the same compound, the Activity (Plasma [13]) was “Below limit of detection”, the Activity (Plasma [14]) was 1115 pg/mL and the Activity (Liver [15]) was 535 pg/g. For the same compound, the Cmax [16] was 38 ng/mL, the AUC(0-t) [17] was 75 ng·h/mL and the AUC(0-t) [18] was 383 ng·h/mL. It also gave a Cp (Cynomolgus monkey [19]) of 14 ng/mL, an Activity (Cynomolgus monkey [20]) of 2400 pg/mL and an Activity (Cynomolgus monkey [21]) of 8195 pg/mL. For the same compound, the Activity (Cynomolgus monkey [22]) was “Below limit of detection”, the Activity (Cynomolgus monkey [23]) was 85 pg/mL and the Activity (Cynomolgus monkey [24]) was 2265 pg/mL. For the same compound, the Activity (Cynomolgus monkey [25]) was 2455 pg/mL, the Activity (Cynomolgus monkey [26]) was 1615 pg/mL and the Activity (Cynomolgus monkey [27]) was 9135 pg/mL. For the same compound, the “fold change (FC)” value (Cynomolgus monkey [28]) was 5.1, the Activity (Mus musculus) was “Toxic” and the Activity [29] was “Active”. For the same compound, the Kp [30] was 16.
